ChEMBL document CHEMBL1148769, “3,17-disubstituted 2-alkylestra-1,3,5(10)-trien-3-ol derivatives: synthesis, in vitro and in vivo anticancer activity” (J Med Chem, 2007)
Calls of active or inactive are those of the source. The calls are words filed in the database; no cut-off is given here.

How the values were obtained:
MDA-MB-231 [1] = test: Antiproliferative activity against human MDA-MB-231 cells after 96 hrs by WST1 assay; assay type: functional; conditions: MDA-MB-231, 96 h
Outline: (§1)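 Cells kept in RPMI-1640 with 10% FBS, penicillin and streptomycin at 37 °C in 5% CO2. Seeded at 5000 cells/well, exposed to 10^-9-10^-4 M compound or vehicle for 96 h. Live cells counted by WST-1 and viability expressed as % of mean control, from which GI50 was calculated. Triplicate experiments.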

DU-145 [2] = test: Antiproliferative activity against human DU145 cells after 96 hrs by WST1 assay; assay type: functional; conditions: DU-145, 96 h; outline: as §1
MCF7 = test: Antiproliferative activity against human MCF7 cells by WST1 assay; assay type: functional
Steryl-sulfatase = biological target: T1, Steryl-sulfatase (Homo sapiens, UniProt P08842); test: Inhibition of steroid sulfatase in placental microsomes; parameters: species or system Placenta
T1 sequence (P08842 whole entry): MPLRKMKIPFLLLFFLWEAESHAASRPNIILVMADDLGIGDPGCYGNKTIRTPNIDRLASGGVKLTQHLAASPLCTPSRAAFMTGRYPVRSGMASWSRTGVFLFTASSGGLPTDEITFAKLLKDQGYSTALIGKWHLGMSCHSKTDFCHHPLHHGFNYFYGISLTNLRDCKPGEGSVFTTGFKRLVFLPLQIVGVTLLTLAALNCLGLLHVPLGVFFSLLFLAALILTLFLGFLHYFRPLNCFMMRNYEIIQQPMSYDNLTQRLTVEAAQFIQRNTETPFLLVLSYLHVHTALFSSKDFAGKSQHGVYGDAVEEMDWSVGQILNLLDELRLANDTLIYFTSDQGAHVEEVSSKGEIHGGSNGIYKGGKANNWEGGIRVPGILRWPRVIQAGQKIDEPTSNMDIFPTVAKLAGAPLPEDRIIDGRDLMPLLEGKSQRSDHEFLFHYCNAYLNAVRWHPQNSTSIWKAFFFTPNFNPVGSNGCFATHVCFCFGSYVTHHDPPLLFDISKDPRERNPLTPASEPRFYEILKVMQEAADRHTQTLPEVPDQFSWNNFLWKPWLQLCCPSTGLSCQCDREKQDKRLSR
Outline: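 Radiometric assay of STS activity in placental microsomes: conversion of tritiated estradiol-3-sulfate to estradiol is measured.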

MDA-MB-231 [3] = test: Antitumor activity against human MDA-MB-231 cells xenografted athymic mouse at 200 mg/kg, po, once a week for 4 weeks; assay type: functional, organism-based; parameters: dose 200 mg/kg
Outline: (§2)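 Female NCr-nude mice, 6-8 weeks old, bearing MDA-MB-231 xenografts, dosed orally in THF/PG vehicle from day 10. Schedules: 60 mg/kg daily for 28 d (to day 38), 90 mg/kg Mon/Wed/Fri × 4 (to day 36), or 200 mg/kg weekly × 4 (to day 32). Tumor volume was (w² × l)/2; one-way ANOVA against control.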

DU-145 [4] = test: Antitumor activity against human DU145 cells xenografted athymic mouse at 20 mg/kg/day, po after 25 days; assay type: functional
Outline: (§3)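 Male NCr-nude mice, 6-8 weeks old, implanted s.c. in the flank with 5 × 10⁶ DU145 cells; treatment began once tumors reached about 50-100 mm³. Dosed orally at 10, 20 or 40 mg/kg once daily for 28 d. Tumor volume was (w² × l)/2 and inhibition read after 25 days of treatment (day 35).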

MDA-MB-231 [5] = test: Antitumor activity against human MDA-MB-231 cells xenografted athymic mouse at 60 mg/kg/day, po after 28 days; assay type: functional, organism-based; outline: as §2
DU-145 [6] = test: Antitumor activity against human DU145 cells xenografted athymic mouse at 40 mg/kg/day, po after 25 days; assay type: functional; outline: as §3
DU-145 [7] = test: Antitumor activity against human DU145 cells xenografted athymic mouse at 10 mg/kg/day, po after 25 days; assay type: functional; outline: as §3
MDA-MB-231 [8] = test: Antitumor activity against human MDA-MB-231 cells xenografted athymic mouse at 90 mg/kg, po thrice a week for 4 weeks; assay type: functional, organism-based; parameters: dose 90 mg/kg; outline: as §2

| Structure (SMILES) | GI50 (MDA-MB-231 [1]) | GI50 (DU-145 [2]) | also measured |
| --- | --- | --- | --- |
| COc1cc2c(cc1OS(N)(=O)=O)CC[C@@H]1[C@@H]2CC[C@]2(C)[C@@H](OC(N)=O)CC[C@@H]12 | 1.15 µM | 1.34 µM | GI50 (MCF7): 3.5 µM; IC50 (Steryl-sulfatase): 0.52 µM |
| CCCCc1cc2c(cc1OS(N)(=O)=O)CC[C@@H]1[C@@H]2CC[C@]2(C)[C@@H](OC(C)=O)CC[C@@H]12 | 21.6 µM | 18.4 µM |  |
| CCCCc1cc2c(cc1O)CC[C@@H]1[C@@H]2CC[C@]2(C)[C@@H](O)CC[C@@H]12 | > 100 µM | > 100 µM |  |
| COc1cc2c(cc1OS(N)(=O)=O)CC[C@@H]1[C@@H]2CC[C@]2(C)[C@@H](OS(N)(=O)=O)CC[C@@H]12 | 0.28 µM | 0.34 µM |  |
| Cc1cc2c(cc1O)CC[C@@H]1[C@@H]2CC[C@]2(C)[C@@H](O)CC[C@@H]12 |  | 51 µM |  |
| C[C@]12CC[C@@H]3c4ccc(OS(N)(=O)=O)cc4CC[C@H]3[C@@H]1CC[C@@H]2OC(N)=O | > 100 µM | > 100 µM | GI50 (MCF7): 45 µM; IC50 (Steryl-sulfatase): 0.04 µM |
| CCCc1cc2c(cc1OS(N)(=O)=O)CC[C@@H]1[C@@H]2CC[C@]2(C)[C@@H](OC(N)=O)CC[C@@H]12 | 14.5 µM | 21 µM |  |
| CCCc1cc2c(cc1OS(N)(=O)=O)CC[C@@H]1[C@@H]2CC[C@]2(C)[C@@H](OS(N)(=O)=O)CC[C@@H]12 | 6.4 µM | 3.4 µM |  |
| Cc1cc2c(cc1OS(N)(=O)=O)CC[C@@H]1[C@@H]2CC[C@]2(C)[C@@H](OS(N)(=O)=O)CC[C@@H]12 | 0.25 µM | 0.38 µM |  |
| CCCc1cc2c(cc1O)CC[C@@H]1[C@@H]2CC[C@]2(C)[C@@H](O)CC[C@@H]12 | 16.6 µM | 15 µM |  |
| C[C@]12CC[C@@H]3c4ccc(OS(N)(=O)=O)cc4CC[C@H]3[C@@H]1CC[C@@H]2OS(N)(=O)=O | 18.3 µM | 11.5 µM |  |
| CCCc1cc2c(cc1OS(N)(=O)=O)CC[C@@H]1[C@@H]2CC[C@]2(C)[C@@H](OC(C)=O)CC[C@@H]12 | 20.4 µM | 61.3 µM |  |
| CC(C)c1cc2c(cc1OS(N)(=O)=O)CC[C@@H]1[C@@H]2CC[C@]2(C)[C@@H](OS(N)(=O)=O)CC[C@@H]12 |  | 1.8 µM |  |
| COc1cc2c(cc1O)CC[C@@H]1[C@@H]2CC[C@]2(C)[C@@H](O)CC[C@@H]12 [2-METHOXYESTRADIOL] | 0.94 µM |  |  |
| CC(C)c1cc2c(cc1OS(N)(=O)=O)CC[C@@H]1[C@@H]2CC[C@]2(C)[C@@H](OC(N)=O)CC[C@@H]12 | 3.4 µM | 2.4 µM |  |
| CCc1cc2c(cc1OS(N)(=O)=O)CC[C@@H]1[C@@H]2CC[C@]2(C)[C@@H](OC(C)=O)CC[C@@H]12 |  | 1.6 µM |  |
| CCc1cc2c(cc1OS(N)(=O)=O)CC[C@@H]1[C@@H]2CC[C@]2(C)[C@@H](OC(N)=O)CC[C@@H]12 | 0.39 µM | 0.22 µM | GI50 (MCF7): 0.64 µM |

More lines, main results first:

| GI50 (MDA-MB-231 [1]) | GI50 (DU-145 [2]) | Structure (SMILES) | also measured |
| --- | --- | --- | --- |
| 0.21 µM | 0.21 µM | CCc1cc2c(cc1OS(N)(=O)=O)CC[C@@H]1[C@@H]2CC[C@]2(C)[C@@H](OS(N)(=O)=O)CC[C@@H]12 | Activity (MDA-MB-231 [3]): Active; Activity (DU-145 [4]): 27%; Activity (MDA-MB-231 [5]): Active; Activity (DU-145 [6]): 65%; Activity (DU-145 [7]): 24%; Activity (MDA-MB-231 [8]): Active |
| 17 µM | 13 µM | CC(C)(C)c1cc2c(cc1OS(N)(=O)=O)CC[C@@H]1[C@@H]2CC[C@]2(C)[C@@H](OC(N)=O)CC[C@@H]12 |  |
|  | 24 µM | CC(C)(C)c1cc2c(cc1O)CC[C@@H]1[C@@H]2CC[C@]2(C)[C@@H](O)CC[C@@H]12 |  |
|  | > 10 µM | CC(C)(C)c1cc2c(cc1OS(N)(=O)=O)CC[C@@H]1[C@@H]2CC[C@]2(C)[C@@H](OS(N)(=O)=O)CC[C@@H]12 |  |
| > 100 µM | 15 µM | CCCCc1cc2c(cc1OS(N)(=O)=O)CC[C@@H]1[C@@H]2CC[C@]2(C)[C@@H](OC(N)=O)CC[C@@H]12 |  |
| 8 µM | 10.3 µM | CCc1cc2c(cc1O)CC[C@@H]1[C@@H]2CC[C@]2(C)[C@@H](O)CC[C@@H]12 |  |
| 10.7 µM | 9 µM | CCCCc1cc2c(cc1OS(N)(=O)=O)CC[C@@H]1[C@@H]2CC[C@]2(C)[C@@H](OS(N)(=O)=O)CC[C@@H]12 |  |
|  | 23 µM | CC(C)c1cc2c(cc1O)CC[C@@H]1[C@@H]2CC[C@]2(C)[C@@H](O)CC[C@@H]12 |  |
| 4.7 µM | 1.9 µM | Cc1cc2c(cc1OS(N)(=O)=O)CC[C@@H]1[C@@H]2CC[C@]2(C)[C@@H](OC(N)=O)CC[C@@H]12 |  |
